From ChEMBL document CHEMBL1799921, “3-(1,3,4-Thiadiazole-2-yl)quinoline derivatives: synthesis, characterization and anti-microbial activity” (Eur J Med Chem, 2011)
Values after ≈ are worked out from the molar mass of the structure shown.

Columns and labels:
Salmonella typhimurium [1] = test: Antibacterial activity against Salmonella Typhimurium after 18 hrs by macro-dilution test; format: functional, Salmonella enterica subsp. enterica serovar Typhimurium; settings: Salmonella enterica
How it was run: (§1)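 Tube macro-dilution. Compounds in DMSO serially diluted to final […]. 24 h old inoculum added to each tube. Standard inoculum […]. Incubated 18 h at 37 °C. MIC is the lowest concentration with no visible growth, read visually. DMSO negative and amoxicillin positive controls.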

Escherichia coli [2] = test: Antibacterial activity against Escherichia coli after 18 hrs by macro-dilution test; format: functional; how it was run: as §1
Escherichia coli [3] = test: Antibacterial activity against Escherichia coli measured at MIC after 18 hrs by halo zone test; format: functional
How it was run: (§2)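 Disk diffusion. Strains subcultured 18 h at 37 °C in BHI, then suspended in saline by McFarland to about 10⁵ CFU/mL. Suspension mixed 1:1 with antibiotic agar at 40 °C and plated. 6.0 mm paper disks loaded with dilutions from a DMSO stock (1 mg per 100 of DMSO). Incubated 18 h at 36 °C. Inhibition zone (mm) measured at the MIC. Amoxicillin and DMSO disks as controls.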

Staphylococcus aureus [4] = test: Antibacterial activity against Staphylococcus aureus after 18 hrs by macro-dilution test; format: functional; how it was run: as §1
Streptococcus pyogenes [5] = test: Antibacterial activity against Streptococcus pyogenes after 18 hrs by macro-dilution test; format: functional; how it was run: as §1
Salmonella typhimurium [6] = test: Antibacterial activity against Salmonella Typhimurium measured at MIC after 18 hrs by halo zone test; format: functional, Salmonella enterica subsp. enterica serovar Typhimurium; how it was run: as §2
Streptococcus pyogenes [7] = test: Antibacterial activity against Streptococcus pyogenes measured at MIC after 18 hrs by halo zone test; format: functional; how it was run: as §2
Staphylococcus aureus [8] = test: Antibacterial activity against Staphylococcus aureus measured at MIC after 18 hrs by halo zone test; format: functional; how it was run: as §2

Structure (SMILES) | MIC (Salmonella typhimurium [1]) [µg/mL] | MIC (Escherichia coli [2]) [µg/mL] | inhibition zone (IZ) (Escherichia coli [3]) [mm] | MIC (Staphylococcus aureus [4]) [µg/mL] | MIC (Streptococcus pyogenes [5]) [µg/mL] | inhibition zone (IZ) (Salmonella typhimurium [6]) [mm] | inhibition zone (IZ) (Streptococcus pyogenes [7]) [mm] | inhibition zone (IZ) (Staphylococcus aureus [8]) [mm]
S=C(N/N=C/c1cc2cccc(Cl)c2nc1Cl)NC1CCCCCCC1 | 256 (≈ 625 µM) | 128 (≈ 313 µM) | 17.62 | 256 (≈ 625 µM) | 256 (≈ 625 µM) | 17.54 | 17.54 | –
Fc1ccc(F)c(NC(=S)N/N=C/c2cc3ccccc3nc2Cl)c1 | 32 (≈ 84.9 µM) | 64 (≈ 170 µM) | 10.13 | 32 (≈ 84.9 µM) | 64 (≈ 170 µM) | 11.56 | 14.07 | 16.75
Cc1ccc(NC(=S)N/N=C/c2cc3ccccc3nc2Cl)cc1 | 64 (≈ 180 µM) | 64 (≈ 180 µM) | 16.65 | 32 (≈ 90.2 µM) | 32 (≈ 90.2 µM) | 18.02 | 17.43 | 17.93
O=[N+]([O-])c1ccc(NC(=S)N/N=C/c2cc3ccccc3nc2Cl)cc1 | 256 (≈ 663 µM) | 32 (≈ 82.9 µM) | 13.27 | 64 (≈ 166 µM) | 64 (≈ 166 µM) | – | 12.25 | 13.46
Cc1cccc2cc(/C=N/NC(N)=S)c(Cl)nc12 | 256 (≈ 918 µM) | 256 (≈ 918 µM) | – | 64 (≈ 230 µM) | 128 (≈ 459 µM) | 18.02 | 17.1 | 12.76
Cc1cccc2cc(/C=N/NC(=S)NC3CCCC3)c(Cl)nc12 | 256 (≈ 738 µM) | 256 (≈ 738 µM) | 16.97 | 256 (≈ 738 µM) | 256 (≈ 738 µM) | 17.44 | 18.71 | 20.04
Cc1cccc2cc(/C=N/NC(=S)NC3CCCCC3)c(Cl)nc12 | 256 (≈ 709 µM) | 128 (≈ 355 µM) | 21.27 | 128 (≈ 355 µM) | 256 (≈ 709 µM) | 15.66 | 11.08 | 12.75
Cc1cccc2cc(/C=N/NC(=S)NC3CCCCCCC3)c(Cl)nc12 | 128 (≈ 329 µM) | 256 (≈ 658 µM) | 16.61 | 256 (≈ 658 µM) | 128 (≈ 329 µM) | 22.51 | 14.45 | 15.78
Cc1ccccc1NC(=S)N/N=C/c1cc2cccc(C)c2nc1Cl | 32 (≈ 86.7 µM) | 64 (≈ 173 µM) | 15.17 | 32 (≈ 86.7 µM) | 64 (≈ 173 µM) | 13.94 | 18.81 | 14.8
Cc1ccc(NC(=S)N/N=C/c2cc3cccc(C)c3nc2Cl)cc1 | 32 (≈ 86.7 µM) | 64 (≈ 173 µM) | 18.67 | 32 (≈ 86.7 µM) | 64 (≈ 173 µM) | 17.18 | 17.65 | 19.24
Cc1cccc2cc(/C=N/NC(=S)Nc3ccc([N+](=O)[O-])cc3)c(Cl)nc12 | 64 (≈ 160 µM) | 32 (≈ 80 µM) | 17.48 | 64 (≈ 160 µM) | 32 (≈ 80 µM) | 14.23 | 13.27 | 17.31
NC(=S)N/N=C/c1cc2cccc(Cl)c2nc1Cl | 128 (≈ 428 µM) | 128 (≈ 428 µM) | 15.8 | 64 (≈ 214 µM) | 64 (≈ 214 µM) | 16.66 | 19.58 | 21.13
S=C(N/N=C/c1cc2cccc(Cl)c2nc1Cl)NC1CCCC1 | 128 (≈ 348 µM) | 256 (≈ 697 µM) | 17.18 | 128 (≈ 348 µM) | 256 (≈ 697 µM) | 15.17 | 13.15 | 17.68
S=C(N/N=C/c1cc2cccc(Cl)c2nc1Cl)NC1CCCCC1 | 256 (≈ 671 µM) | 256 (≈ 671 µM) | 15.23 | 64 (≈ 168 µM) | 128 (≈ 336 µM) | 15.72 | 13.73 | 17.23
Cc1ccccc1NC(=S)N/N=C/c1cc2cccc(Cl)c2nc1Cl | 32 (≈ 82.2 µM) | 64 (≈ 164 µM) | 13.47 | 32 (≈ 82.2 µM) | 64 (≈ 164 µM) | 10.53 | 10.26 | 18.9
Fc1ccc(F)c(NC(=S)N/N=C/c2cc3cccc(Cl)c3nc2Cl)c1 | 64 (≈ 156 µM) | 64 (≈ 156 µM) | 13.75 | 64 (≈ 156 µM) | 32 (≈ 77.8 µM) | 14.92 | 15.92 | 12.15
Cc1ccc(NC(=S)N/N=C/c2cc3cccc(Cl)c3nc2Cl)cc1 | 32 (≈ 82.2 µM) | 64 (≈ 164 µM) | 15.88 | 64 (≈ 164 µM) | 32 (≈ 82.2 µM) | 17.55 | 15.76 | 15.01
O=[N+]([O-])c1ccc(NC(=S)N/N=C/c2cc3cccc(Cl)c3nc2Cl)cc1 | 64 (≈ 152 µM) | 256 (≈ 609 µM) | – | 32 (≈ 76.1 µM) | 64 (≈ 152 µM) | 15.99 | 15.26 | 19.7
NC(=S)N/N=C/c1cc2ccccc2nc1Cl | 128 (≈ 483 µM) | 256 (≈ 967 µM) | 17.76 | 128 (≈ 483 µM) | 64 (≈ 242 µM) | 12.42 | 16.97 | 11.67
S=C(N/N=C/c1cc2ccccc2nc1Cl)NC1CCCC1 | 128 (≈ 385 µM) | 128 (≈ 385 µM) | 21.12 | 64 (≈ 192 µM) | 128 (≈ 385 µM) | 22.58 | 21.07 | 19.52
S=C(N/N=C/c1cc2ccccc2nc1Cl)NC1CCCCC1 | 128 (≈ 369 µM) | 128 (≈ 369 µM) | 17.68 | 256 (≈ 738 µM) | 256 (≈ 738 µM) | 15.93 | 12.38 | 12.37
S=C(N/N=C/c1cc2ccccc2nc1Cl)NC1CCCCCCC1 | 128 (≈ 341 µM) | 256 (≈ 683 µM) | 13.23 | 256 (≈ 683 µM) | 128 (≈ 341 µM) | 19.73 | 13.67 | 9.9
Cc1ccccc1NC(=S)N/N=C/c1cc2ccccc2nc1Cl | 64 (≈ 180 µM) | 32 (≈ 90.2 µM) | 18.84 | 256 (≈ 721 µM) | 64 (≈ 180 µM) | 14.73 | 16.48 | –
